Test results taken from the RNAGym collection of RNA variant scans (doi:10.1126/science.aae0568).
Fewer inactive variants are shown than the library holds.

B1: tRNA (parent)
chain: GUUCCGUUGGCGUAAUGGUAACGCGUCUCCCUCCUAAGGAGAAGACUGCGGGUUCGAGUCCCGUACGGAACG

Variants of: B1
Test: yeast fitness relative to wild type (ratio to wild type); higher = fitter; tRNA-Arg(CCU), competitive growth, 37 C, YPD
Outline: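 Amplicons of the tRNA-Arg(CCU) gene were sequenced, 100-nucleotide paired-end, from the start population and from each end population of a pooled yeast competition. The competition, in six parallel replicates, lasted 24 hours in YPD at 37°C. Fitness relative to wild type was calculated from changes in genotype frequencies. Genotypes had to have ≥ 100 starting reads, and estimates < 0.5 were set to 0.5.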

| Variant | yeast fitness |
| --- | --- |
| G6C C33G A36C | ≤ 0.5 |
| G6C C33G A36C C49A | ≤ 0.5 |
| G6C C33G A36C C49A G56A C60G A70U | ≤ 0.5 |
| G6C C33G A36U G38C A65G | ≤ 0.5 |
| G6C C33G A40U C46U C49G A65G | 0.624 |
| G6C C33G C34U C49U U64A | ≤ 0.5 |
| G6C C33G G41C G56C G58A G63C A65U | ≤ 0.5 |
| G6C C33U A43G G58A C60U | 0.554 |
| G6C C34G A45U G68C | ≤ 0.5 |
| G6C C34G G38A | ≤ 0.5 |
| G6C C34G G38A U64A | ≤ 0.5 |
| G6C C46A | 0.951 |
| G6C C46A G63A | 0.689 |
| G6C C46G | 0.823 |
| G6C C46G C62U G63A C66U | ≤ 0.5 |
| G6C C46G U54C | ≤ 0.5 |
| G6C C46U C60A | 0.644 |
| G6C C49U | 0.965 |
| G6C C49U U53A C66U A70U | ≤ 0.5 |
| G6C C55G G68A | ≤ 0.5 |
| G6C C55U | 0.873 |
| G6C C55U A70G | 0.7 |
| G6C C60G | 0.731 |
| G6C C61G | 0.675 |

| Variant | yeast fitness |
| --- | --- |
| G6C C61U | 0.726 |
| G6C C62A G67C | ≤ 0.5 |
| G6C C66A | 0.927 |
| G6C C66A A70U | 0.538 |
| G6C C66U | 1.01 |
| G6C G9A | 1.03 |
| G6C G9A A21U U28C U35G A36C A65G C66A | ≤ 0.5 |
| G6C G9A A21U U28G C34U | ≤ 0.5 |
| G6C G9A A21U U28G C34U G63A | ≤ 0.5 |
| G6C G9A G48C G51C U53A C66A | ≤ 0.5 |
| G6C G9C U54C | 0.603 |
| G6C G10A A14C U16A C27U C33U | ≤ 0.5 |
| G6C G10A C27A | 0.586 |
| G6C G10A C27A C49U C66U | ≤ 0.5 |
| G6C G10A G17A A36U G51C A69C | ≤ 0.5 |
| G6C G10A U16G C24U G50C | 0.609 |
| G6C G10A U16G C24U G50C C55U | ≤ 0.5 |
| G6C G10A U16G C31A | ≤ 0.5 |
| G6C G10C | 0.649 |
| G6C G10C A40G A42U | ≤ 0.5 |
| G6C G10C C11U G23A C24G C46G | ≤ 0.5 |
| G6C G10C C29U C30G A45U | ≤ 0.5 |
| G6C G12A | 0.85 |
| G6C G12A A21G | 0.552 |

| Variant | yeast fitness |
| --- | --- |
| G6C G12A A21G C66U | ≤ 0.5 |
| G6C G12A A37C G51A U53C C62A | ≤ 0.5 |
| G6C G12A C27U G39C | 0.616 |
| G6C G12A C27U G39C G63A | ≤ 0.5 |
| G6C G12A C30G A36U A42C | ≤ 0.5 |
| G6C G12A C31A A43G | ≤ 0.5 |
| G6C G12A G51A | 0.538 |
| G6C G12A G58C C61U A69C | ≤ 0.5 |
| G6C G12A U35A | 0.55 |
| G6C G12A U47A G51C A65G | ≤ 0.5 |
| G6C G12C | 0.676 |
| G6C G12C U47A | ≤ 0.5 |
| G6C G17A A36C C62G | 0.536 |
| G6C G17A A36G C60U G63C | ≤ 0.5 |
| G6C G17A A36U C46A U53C C66A | ≤ 0.5 |
| G6C G17A A36U G58C | ≤ 0.5 |
| G6C G17A A37G C60G A70U | ≤ 0.5 |
| G6C G17A A40U | ≤ 0.5 |
| G6C G17A C24A U32C | ≤ 0.5 |
| G6C G17A C24A U32C A45C | ≤ 0.5 |
| G6C G17A C24A U32C A45C C60A | ≤ 0.5 |
| G6C G17A C24A U32C A45C C60A A69U | ≤ 0.5 |
| G6C G17A C30U A42C | 0.63 |
| G6C G17A C30U A42C A43G | ≤ 0.5 |

| Variant | yeast fitness |
| --- | --- |
| G6C G17A U19G A69U | ≤ 0.5 |
| G6C G17C C27U A40U C60U | ≤ 0.5 |
| G6C G17C C31G A36G U59C | 0.599 |
| G6C G17C U32G A40C G67A | 0.603 |
| G6C G18A | 0.729 |
| G6C G18A G23A C30U C33U A65G | 0.536 |
| G6C G18A G51C A65C | ≤ 0.5 |
| G6C G18C A21G A40U C49U C61U A70G | 0.564 |
| G6C G18C C22U | 0.548 |
| G6C G18C C22U C34G A36U A57C C66U | ≤ 0.5 |
| G6C G18C C22U C34G A36U C49A A57C C66U | ≤ 0.5 |
| G6C G18C C22U C34G A36U G56C G63A | ≤ 0.5 |
| G6C G23A | 0.893 |
| G6C G23C C24A | 0.585 |
| G6C G23C C24U G68A | 0.689 |
| G6C G25A | 1.17 |
| G6C G25A A37U | ≤ 0.5 |
| G6C G25A A37U A42G | ≤ 0.5 |
| G6C G25A C27G A57U | ≤ 0.5 |
| G6C G25A C27G U59A U64G | ≤ 0.5 |
| G6C G25C | 0.971 |
| G6C G25C A40U A65C | ≤ 0.5 |
| G6C G25C C29G G52A A69U | 0.527 |
| G6C G38C | 0.693 |

| Variant | yeast fitness |
| --- | --- |
| G6C G38C G68A A70U | ≤ 0.5 |
| G6C G41A A45C A57C | ≤ 0.5 |
| G6C G41A A45U | ≤ 0.5 |
| G6C G41C | 0.671 |
| G6C G41C A45G G63A C66G G67C | ≤ 0.5 |
| G6C G41C C49G | 0.544 |
| G6C G41C C49G U54C U59G G63A C66U | ≤ 0.5 |
| G6C G41C C49G U59G G63A C66U | 0.54 |
| G6C G44C | 0.853 |
| G6C G44C G67U | 0.501 |
| G6C G48A | 1.01 |
| G6C G48C A65U A70U | ≤ 0.5 |
| G6C G50A | 0.865 |
| G6C G50A G67A | 0.606 |
| G6C G50C U53C C55U | ≤ 0.5 |
| G6C G51A A65G C66U | ≤ 0.5 |
| G6C G51A A70G | ≤ 0.5 |
| G6C G51C | 0.596 |
| G6C G51C A57G C61U A65C | ≤ 0.5 |
| G6C G51C A65C | 0.579 |
| G6C G52C C61A | ≤ 0.5 |
| G6C G58C C61A | 0.528 |
| G6C G58C U64A | 0.529 |
| G6C G63A | 0.911 |

| Variant | yeast fitness |
| --- | --- |
| G6C G63C | 0.689 |
| G6C G67A | 0.874 |
| G6C G67C | 0.75 |
| G6C G67U | 0.844 |
| G6C G68A | 0.662 |
| G6C U7A C27U | ≤ 0.5 |
| G6C U7C A14G A20C A57C | ≤ 0.5 |
| G6C U7C C31A | ≤ 0.5 |
| G6C U7C G9C C49U | ≤ 0.5 |
| G6C U7C G12A C24U C29G G50C C66U | ≤ 0.5 |
| G6C U7C G23C C24A C49U C60A | ≤ 0.5 |
| G6C U7G | 0.725 |
| G6C U7G C24G C34U U53C C55G C62A | ≤ 0.5 |
| G6C U7G C24U C27A C60U | ≤ 0.5 |
| G6C U7G G17C | 0.525 |
| G6C U7G U16G A43G | 0.707 |
| G6C U7G U16G A43G A65C | 0.805 |
| G6C U7G U19A C27G G67U | ≤ 0.5 |
| G6C U8A C22U C61G | 0.501 |
| G6C U8A C22U U59C | ≤ 0.5 |
| G6C U8C | 0.662 |
| G6C U8C A14G | 0.522 |
| G6C U8C A20G G50A A57U | ≤ 0.5 |
| G6C U8C A43U U59C | ≤ 0.5 |

| Variant | yeast fitness |
| --- | --- |
| G6C U8C C11U G39C C55A | ≤ 0.5 |
| G6C U8C C22U | 0.526 |
| G6C U8C C33U A43G G58A C60U | ≤ 0.5 |
| G6C U8C C49U | 0.531 |
| G6C U8C C49U A65U | ≤ 0.5 |
| G6C U8C C66U | 0.73 |
| G6C U8C G25A C34U A43U | ≤ 0.5 |
| G6C U8C G41A A42C G50C A70G | ≤ 0.5 |
| G6C U8C G41C | ≤ 0.5 |
| G6C U8C G48A | 0.664 |
| G6C U8C G56A | 0.672 |
| G6C U8C G58C G67A | ≤ 0.5 |
| G6C U8C U54C G58A | ≤ 0.5 |
| G6C U8G U19G C33A A42C G58A | ≤ 0.5 |
| G6C U13A A20U A21G A69U | ≤ 0.5 |
| G6C U13C | 0.823 |
| G6C U13C C33U A42C C60U A69G | 0.665 |
| G6C U13G C22A C34G C62A | 0.59 |
| G6C U13G C55G | 0.659 |
| G6C U13G G18A C55G | ≤ 0.5 |
| G6C U13G G18A G48C G68U | ≤ 0.5 |
| G6C U13G G18A U54C C55A | ≤ 0.5 |
| G6C U16A | 0.631 |
